Hits are enriched below; roughly 2.6% of the tested compounds scored in any of these assays.
IMP-1 inh: blocks Pseudomonas aeruginosa IMP-1 metallo-beta-lactamase; purified IMP-1, nitrocefin hydrolysis, epi-absorbance fluorescence; inhibition, % at 5.6 µM; hit rate 0.45% among 290,000; AID 1556;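 active means inhibition above the mean plus 3 SD of all compounds in the same screening run, cut at about 4.5% in these data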;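 further: 0% = IMP-1 with DMSO and 100% = DMSO wells lacking enzyme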
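Material – recombinant IMP-1 enzyme, purified · Amount – IMP-1 0.2 nM before substrate addition · Medium – HEPES buffer pH 7.1 with ZnSO4 and Brij 35 · Timing – 25 °C, 15 min preincubation, 25 min reaction · Measured by – plate fluorescence quenching by hydrolysis product, ex 480/em 530 nm · Read-out – percent enzyme inhibition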
Runt-SMMHC FRET: blocks binding of human RUNX1 Runt domain to CBFb-SMMHC; Q01196+Q13951; Cerulean-Runt/Venus-CBFb-SMMHC FRET ratio 530/480, 1 h; inhibition, % at 20 µM; hit rate 0.74% among 220,000;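 active means mean inhibition across duplicate retests at 20 µM reaching about 50%, limit read from the data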;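 further: 0% = DMSO wells and 100% = wells with excess untagged CBFb-SMMHC; inhibitors lower the FRET ratio by blocking Runt binding to CBFb-SMMHC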
Target sequence (Q01196 whole entry, looked up, the tested form may be a part): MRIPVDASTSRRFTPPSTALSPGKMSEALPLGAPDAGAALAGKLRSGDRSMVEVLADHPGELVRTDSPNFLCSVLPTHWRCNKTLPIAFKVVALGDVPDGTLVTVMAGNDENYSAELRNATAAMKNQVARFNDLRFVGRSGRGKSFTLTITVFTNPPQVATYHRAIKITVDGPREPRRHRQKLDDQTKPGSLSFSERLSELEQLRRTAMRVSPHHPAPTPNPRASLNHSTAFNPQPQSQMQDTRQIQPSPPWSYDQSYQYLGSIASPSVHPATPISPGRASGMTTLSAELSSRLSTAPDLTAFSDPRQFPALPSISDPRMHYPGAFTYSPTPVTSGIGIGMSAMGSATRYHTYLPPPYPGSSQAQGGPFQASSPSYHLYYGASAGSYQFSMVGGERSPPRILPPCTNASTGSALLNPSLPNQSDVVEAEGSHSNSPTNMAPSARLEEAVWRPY
Target sequence (Q13951 whole entry, looked up, the tested form may be a part): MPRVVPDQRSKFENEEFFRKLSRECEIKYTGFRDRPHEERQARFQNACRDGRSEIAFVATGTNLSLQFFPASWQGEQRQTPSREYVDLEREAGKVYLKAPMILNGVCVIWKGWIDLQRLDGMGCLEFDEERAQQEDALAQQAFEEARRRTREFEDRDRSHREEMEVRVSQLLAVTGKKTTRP
RanGTP-Impb inh: inhibitors of RanGTP-importin-beta interaction, primary screen, biochemical, FRET, CFP-Ran, YFP-importin-beta, homogeneous; inhibition, % (test concentration not listed); cell-free CFP-Ran/YFP-importin-beta FRET ratio; hit rate 1.1% among 300,000;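 active means more than half of the replicate wells show a fall in the fluorescence ratio signal beyond about 16%, limit read from the data, passing the limit was not always enough; inconclusive means exactly half of the replicate wells pass the set limit; inactive means fewer than half of replicates pass the limit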;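 further: 0% = DMSO wells and 100% = Ran loaded with GDP instead of GTP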
VIM-2 inhibitor: inhibitors of Pseudomonas aeruginosa VIM-2 metallo-beta-lactamase. purified VIM-2, nitrocefin hydrolysis, epi-absorbance fluorescence. inhibition, % at 5.6 µM. hit rate 0.89% among 290,000;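 active means inhibition above the mean of all tested compounds plus 3 SD, cutoff set per screening run, cut at about 7.5% in these data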;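 further: red hydrolysis product quenches plate fluorescence so inhibitors raise well fluorescence; 0% = enzyme with DMSO and 100% = DMSO without enzyme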
Runt-CBFb FRET: Runt domain-CBFb interaction inhibition; hit rate 0.46% among 220,000; Cerulean-Runt/Venus-CBFb FRET ratio 530/480, 1 h; inhibition, % at 20 µM; AID 1496; Q01196+Q13951;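 active means inhibition over about 50% at 20 µM in the single-dose screen, limit read from the data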;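 further: 0% = DMSO wells and 100% = excess unlabeled CBFb competitor control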
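Measured by: fluorescence energy transfer, 422 nm excitation, 530/480 nm emission; Assay system: Cerulean-Runt domain; Medium: Tris pH 7.5 buffer with BSA; Measure: loss of energy transfer signal; Controls: 5 µM unlabeled CBFb as full-inhibition high control; Incubation: protein complex preformed 1 h, compound exposure 1 h, room temperature, dark.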
* = called active by the depositor.

How did COc1cccc(/C=N/NC(=O)CC2C(=O)NN=C2C)c1OC (stereo not drawn) do in these assays?
IMP-1 inh: -3; Runt-SMMHC FRET: 0; RanGTP-Impb inh: 4; VIM-2 inhibitor: 1; Runt-CBFb FRET: 0

How did CCOC(=O)c1cc2c(=O)n3cccc(C)c3nc2n(Cc2ccco2)c1=NC(=O)c1cccnc1 do in these assays?
IMP-1 inh: -2; Runt-SMMHC FRET: 63*; VIM-2 inhibitor: 1; Runt-CBFb FRET: 102*

How did CC1CCN(C(=O)Cn2nnc(-c3ccc(N)cc3)n2)CC1 do in these assays?
IMP-1 inh: -2; RanGTP-Impb inh: 2; VIM-2 inhibitor: -1

How did CCN1CCN(Cc2c(O)ccc3c2O/C(=C\C=C\c2ccccc2)C3=O)CC1 do in these assays?
IMP-1 inh: 1; Runt-SMMHC FRET: -252; RanGTP-Impb inh: -320; VIM-2 inhibitor: 0; Runt-CBFb FRET: -44

How did CN1c2ccccc2C(O)=C(C(=S)Nc2ccccc2)S1(=O)=O do in these assays?
IMP-1 inh: -1; Runt-SMMHC FRET: 5; RanGTP-Impb inh: 8; VIM-2 inhibitor: 1; Runt-CBFb FRET: 4

How did O=C(c1ccccc1)c1ccc(O)cc1O do in these assays?
IMP-1 inh: 12*; Runt-SMMHC FRET: -58; RanGTP-Impb inh: -22; VIM-2 inhibitor: 7; Runt-CBFb FRET: -16

What do the screens show for `CCn1c(C)c(C(C)=O)c(N2CCN(c3cccc(Cl)c3)CC2)nc1=S`?
IMP-1 inh: -2; Runt-SMMHC FRET: 54; RanGTP-Impb inh: 29*; VIM-2 inhibitor: -4; Runt-CBFb FRET: -38

Results for CN1Cc2c(N3CCOCC3)nc(SCc3ccccc3)c(C#N)c2CC1(C)C ?
IMP-1 inh: -3; Runt-SMMHC FRET: 62*; RanGTP-Impb inh: 27*; VIM-2 inhibitor: -3; Runt-CBFb FRET: 47

How did N=c1oc2cc(O)ccc2cc1C(=O)Nc1nc2ccccc2s1 do in these assays?
IMP-1 inh: -4; Runt-SMMHC FRET: 63*; RanGTP-Impb inh: 136*; VIM-2 inhibitor: 0; Runt-CBFb FRET: 19

What do the screens show for `Cc1nnc(SCc2cc(=O)oc3cc(O)ccc23)n1Cc1ccccc1`?
IMP-1 inh: -1; Runt-SMMHC FRET: 127*; RanGTP-Impb inh: 12; VIM-2 inhibitor: 0; Runt-CBFb FRET: 85*

What do the screens show for `N#CC1=C(N)NC(SCc2ccccc2)=C(C#N)C12CCCC2`?
IMP-1 inh: -1; Runt-SMMHC FRET: 3; RanGTP-Impb inh: 2; VIM-2 inhibitor: 0; Runt-CBFb FRET: 0

What do the screens show for `CCN1CC=C2C(C1)C(c1ccc(Cl)s1)C(C#N)=C(N)C2(C#N)C#N` (stereo not drawn)?
IMP-1 inh: 2; Runt-SMMHC FRET: 82*; RanGTP-Impb inh: 50*; VIM-2 inhibitor: 3; Runt-CBFb FRET: 36

How did O=C(CSc1n[nH]c(-c2cccnc2)n1)Nc1ccccc1C(F)(F)F do in these assays?
IMP-1 inh: -2; RanGTP-Impb inh: -2; VIM-2 inhibitor: -1

How did CSc1nc(N(CCO)CCO)c2sc3nc(-c4ccco4)c4c(c3c2n1)CCC4 do in these assays?
IMP-1 inh: 12*; Runt-SMMHC FRET: -20; RanGTP-Impb inh: -4; VIM-2 inhibitor: 1; Runt-CBFb FRET: -3

Results for CCN(CC)CCCN1C=C2C(=O)C(C)(OC(=O)CCc3ccccc3)C(=O)C=C2C=C1c1ccc(C#N)cc1 (stereo not drawn) ?
Runt-SMMHC FRET: 51*; RanGTP-Impb inh: 0; Runt-CBFb FRET: 36

How did O=C(c1ccccc1Cc1ccccc1)N1CCN(S(=O)(=O)c2ccccc2Br)CC1 do in these assays?
RanGTP-Impb inh: 2

Results for COc1ccc(C(=O)N2CCN(c3ccccn3)CC2)cc1[N+](=O)[O-] ?
IMP-1 inh: -2; Runt-SMMHC FRET: 3; RanGTP-Impb inh: -4; VIM-2 inhibitor: -1; Runt-CBFb FRET: 1

Results for CN(C)c1c2ccccc2nc2c(F)c(F)c(F)c(F)c12 ?
IMP-1 inh: -1; Runt-SMMHC FRET: 102; RanGTP-Impb inh: 23*; VIM-2 inhibitor: 0

What do the screens show for `Cc1ccc(S(=O)(=O)N/N=C/c2ccccc2F)cc1[N+](=O)[O-]`?
IMP-1 inh: 5.9*; RanGTP-Impb inh: -2; VIM-2 inhibitor: -1

Results for Oc1nc(Nc2ccccc2)sc1/C=C1\C=Nc2ccccc21 ?
IMP-1 inh: -2; Runt-SMMHC FRET: -3; RanGTP-Impb inh: 21*; VIM-2 inhibitor: -1; Runt-CBFb FRET: -8

How did COc1ccc(CN(C)C(=O)c2cc(S(=O)(=O)Nc3ccccc3F)ccc2C)c(OC)c1 do in these assays?
IMP-1 inh: 4.8*; RanGTP-Impb inh: 3; VIM-2 inhibitor: 1

How did CC1(C)CC(=O)C=C(NNC(=O)c2ccccc2)C1 do in these assays?
IMP-1 inh: -2; Runt-SMMHC FRET: 3; RanGTP-Impb inh: inconclusive; VIM-2 inhibitor: -2; Runt-CBFb FRET: -1

Results for CN1CCN(NS(=O)(=O)c2ccc(Cl)cc2)CC1 ?
IMP-1 inh: -3; RanGTP-Impb inh: 1; VIM-2 inhibitor: -3

Screening data deposited in PubChem BioAssay by several laboratories.
